The text below walks through data of ChEMBL document CHEMBL2440038, “Arylthioamides as H2S Donors: l-Cysteine-Activated Releasing Properties and Vascular Effects in Vitro and in Vivo” (ACS Med Chem Lett, 2013).

The source made the active and inactive calls. The calls are words filed in the database; no cut-off is given here.

Data set [1] in a line: Induction of H2S release in Tyrode buffer in presence of Wistar rat endothelium-denuded thoracic aortic ring. The data set is classed as functional. Particulars: TDE = time-dependent effect. In outline: (§1)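 Incubation in Tyrode buffer, the medium used for functional tests, with or without rat aortic ring tissue. No L-cysteine or glutathione added. H2S recorded continuously by amperometry; concentration reported 15 min after addition. Mean with SEM.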

The nature of data set [2]: Induction of H2S release in Tyrode buffer after 15 mins. Type of data set: physicochemical. Particulars: 0.25 h. An outline of the steps: as §1
The test system of data set [3] is Aorta. As to the kind of experiment: Inhibition of noradrenaline-induced vasoconstriction in Wistar rat endothelium-denuded thoracic aortic ring at 1 mM after 20 mins. The data set is classed as functional, tissue-based. In outline: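 Endothelium-denuded rat aortic rings preincubated with test agent, NaHS or vehicle, then given cumulative noradrenaline. Contraction expressed as % of a prior response to 60 mM KCl.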

A short description of data set [4]: Activation of KATP channel in HASMC assessed as membrane hyperpolarization at 1 mM using DiBac4(3) dye by spectrofluorimetric analysis relative to LCRK. The following applies: Homo sapiens. In outline:
(§2)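 Cultured human aortic smooth muscle cells; membrane potential followed as change in relative fluorescence of a potential-sensitive dye. Test agent added at increasing concentrations up to 1 mM. Response expressed as % of maximal hyperpolarization produced by levcromakalim 10 μM (reference KATP opener). Mean with SEM.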

Data set [5] can be described thus: Induction of H2S release in PBS buffer 10x at pH 7.4 at 1 mM in presence of glutathione. Type of data set: physicochemical. The following applies: pH 7.4, 1000 µM. In outline: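 Release measured amperometrically in assay buffer (pH 7.4, 35–37 °C), test agent 1 mM, with reduced glutathione added as the thiol. Continuous H2S–time curves recorded. Mean with SEM.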

A short description of data set [6]: Activation of KATP channel in HASMC assessed as membrane hyperpolarization using DiBac4(3) dye by spectrofluorimetric analysis relative to LCRK. Particulars: Homo sapiens. In outline:
as §2

For data set [7], the system named is Rattus norvegicus. As to the kind of experiment: Reduction of systolic blood pressure in rat at 0.1 mg/kg, po (reference value: 102% +/- 1%). Type of data set: functional, Artery. The arrangement: scale not given: the % may be the effect or the level left.

On to `NC(=S)c1ccc(O)cc1`, for which the Activity entry in data set [1] was “tde”; in data set [2] it was 0.24 µM; in data set [4], 79%; in data set [5] it was “Active”; in data set [6], “Dose-dependent effect”; in data set [7] it was 89%. The inhibition entry in data set [3] is “Active”.

On to `[Na+].[SH-]` [SODIUM HYDROSULFIDE], for which the inhibition entry in data set [3] was “Active”. The values for the Activity in data set [4] and in data set [7] were 52% and 91%, respectively.
